Each structure is given as a SMILES string. Peptide text beside a SMILES is read from it. * marks the point of attachment. X1 = N=C(N)NC/C=C/CN*

For data set [1], the target named is T1, Proprotein convertase subtilisin/kexin type 7 (Homo sapiens, UniProt Q16549).
T1 sequence (Q16549 whole entry): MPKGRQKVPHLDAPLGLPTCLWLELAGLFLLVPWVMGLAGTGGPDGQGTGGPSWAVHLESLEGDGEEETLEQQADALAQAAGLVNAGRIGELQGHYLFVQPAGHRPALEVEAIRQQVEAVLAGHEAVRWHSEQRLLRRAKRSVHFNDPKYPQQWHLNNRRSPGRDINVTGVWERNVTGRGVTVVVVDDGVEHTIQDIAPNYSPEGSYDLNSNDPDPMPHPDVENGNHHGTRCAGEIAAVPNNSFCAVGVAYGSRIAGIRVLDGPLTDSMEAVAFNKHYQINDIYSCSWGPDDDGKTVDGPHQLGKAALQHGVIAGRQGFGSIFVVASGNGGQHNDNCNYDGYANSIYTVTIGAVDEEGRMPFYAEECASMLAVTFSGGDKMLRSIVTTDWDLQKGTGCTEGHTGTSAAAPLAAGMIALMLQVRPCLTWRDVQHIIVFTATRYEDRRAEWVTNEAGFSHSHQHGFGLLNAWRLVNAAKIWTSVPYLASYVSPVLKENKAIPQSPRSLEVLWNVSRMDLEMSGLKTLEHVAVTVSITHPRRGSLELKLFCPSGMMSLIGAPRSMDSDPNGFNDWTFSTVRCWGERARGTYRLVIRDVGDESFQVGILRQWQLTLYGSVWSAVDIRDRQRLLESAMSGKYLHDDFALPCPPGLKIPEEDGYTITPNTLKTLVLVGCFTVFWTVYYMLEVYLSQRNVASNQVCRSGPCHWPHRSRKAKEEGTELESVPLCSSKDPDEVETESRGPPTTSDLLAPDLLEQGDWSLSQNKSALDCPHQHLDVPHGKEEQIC
Nature of the data set: Inhibition of human PC7 expressed in drosophila schneider 2 cells using pyroGlu-Arg-Thr-Lys-Arg-AMC as substrate after 1 hr. Summed up: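 Human enzymes were expressed in Drosophila S2 cells and purified. Fluorogenic pyroGlu-RTKR-AMC was used at fixed concentration with varied inhibitor, 37 °C over 1 h. Buffers: furin, 100 mM Hepes pH 7.5, 1 mM CaCl2, 1 mM β-mercaptoethanol, 1.8 mg/mL BSA; PACE4 and PC7, 20 mM Bis-Tris pH 6.5, 1 mM CaCl2, 1.8 mg/mL BSA; PC2, same buffer at pH 5.7. Ki from IC50 (Cheng–Prusoff), or apparent Ki (Morrison) for tight binders. Triplicate, mean ± SD.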

Data set [2] is described as follows: Acute toxicity in human DU145 cells assessed as cell death/lysis at 100 uM after 4 hrs by LDH assay. It is filed as cell-based, DU-145. To be noted: read-out: INH. The method, boiled down: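 DU145 cells (RPMI 1640, 5% FBS, 37 °C, 5% CO2) plated; 24 h later peptides added at 100 μM. After 4 h, release of lactate dehydrogenase into the medium was quantified enzymatically with a commercial LDH cytotoxicity kit as the measure of acute membrane damage/lysis.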

The term Ki denotes a dissociation constant, usually derived from enzyme kinetics or from competition with a known ligand. A lower Ki goes with tighter binding. For the molecule `CC(=O)N[C@@H](CC(C)C)C(=O)N[C@@H](CC(C)C)C(=O)N[C@@H](CC(C)C)C(=O)N[C@@H](CC(C)C)C(=O)N[C@@H](CCCNC(=N)N)C(=O)N[C@H](C(=O)N[C@@H](CCCCN)C(=O)NC/C=C/CNC(=N)N)C(C)C` (Ac-LLLLRVK-X1), the Ki in data set [1] turned out to be 72 nM. Further, the cytotoxicity at 4 h, 100 µM in data set [2] is less than 5%.

Values taken from ChEMBL document CHEMBL3112425, “Design, synthesis, and structure-activity relationship studies of a potent PACE4 inhibitor” (J Med Chem, 2014).
